Results reported in ChEMBL document CHEMBL3588789, “Synthesis and Pharmacokinetic Evaluation of Siderophore Biosynthesis Inhibitors for Mycobacterium tuberculosis” (J Med Chem, 2015).

Tested on: not listed separately
Assay: Inhibition of Mycobacterium tuberculosis MbtA expressed in Escherichia coli using [32P]PPi, ATP and salicylic acid incubated for 20 mins by liquid scintillation counting method
Details: read-out: Ki(app)

Compound	Ki [nM]
CCN(CC)CC.O=C(NS(=O)(=O)NC[C@H]1O[C@@H](n2cnc3c(NC4CC4)ncnc32)[C@H](O)[C@@H]1O)c1ccccc1O	1.5
CCN(CC)CC.O=C(NS(=O)(=O)NC[C@H]1O[C@@H](n2cnc3c(NC4CC4)nc(-c4ccccc4)nc32)[C@H](O)[C@@H]1O)c1ccccc1O	0.76
CCN(CC)CC.Nc1nc(-c2ccccc2)nc2c1ncn2[C@@H]1O[C@H](CNS(=O)(=O)NC(=O)c2ccccc2O)[C@@H](O)[C@H]1F	1.6

Tested on: Mycobacterium tuberculosis
Assay: Antimicrobial activity against Mycobacterium tuberculosis H37Rv grown in GAS medium without ferric ammonium citrate at pH 6.6 incubated for 10 to 14 days by broth microdilution method
Assay type: functional
Details: not given

Compound	MIC [µM]
CCN(CC)CC.O=C(NS(=O)(=O)NC[C@H]1O[C@@H](n2cnc3c(NC4CC4)ncnc32)[C@H](O)[C@@H]1O)c1ccccc1O	0.098
CCN(CC)CC.O=C(NS(=O)(=O)NC[C@H]1O[C@@H](n2cnc3c(NC4CC4)nc(-c4ccccc4)nc32)[C@H](O)[C@@H]1O)c1ccccc1O	6.25
CCN(CC)CC.Nc1nc(-c2ccccc2)nc2c1ncn2[C@@H]1O[C@H](CNS(=O)(=O)NC(=O)c2ccccc2O)[C@@H](O)[C@H]1F	1.56

Tested on: not listed separately
Assay: Ratio of MIC for antimicrobial activity against Mycobacterium tuberculosis H37Rv to KI)app) for inhibition of Mycobacterium tuberculosis MbtA expressed in Escherichia coli
Details: not given

Compound	Ratio
CCN(CC)CC.O=C(NS(=O)(=O)NC[C@H]1O[C@@H](n2cnc3c(NC4CC4)ncnc32)[C@H](O)[C@@H]1O)c1ccccc1O	65
CCN(CC)CC.O=C(NS(=O)(=O)NC[C@H]1O[C@@H](n2cnc3c(NC4CC4)nc(-c4ccccc4)nc32)[C@H](O)[C@@H]1O)c1ccccc1O	8224
CCN(CC)CC.Nc1nc(-c2ccccc2)nc2c1ncn2[C@@H]1O[C@H](CNS(=O)(=O)NC(=O)c2ccccc2O)[C@@H](O)[C@H]1F	975

Tested on: HepG2
Assay: Cytotoxicity against human HepG2 cells assessed as reduction in cell viability incubated for 48 hrs by MTT assay
Assay type: cell-based
Details: hepg2, 48 h
Method in brief: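 HepG2 cells (2.5–5.0 × 10^4 per well) in EMEM with 10% FBS, in triplicate. Final compound concentrations 1–200 μM diluted from 20 mM DMSO stocks. Controls were 1% DMSO and 1% Triton X-100. Incubated 48 h at 37 °C under 5% CO2.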

Compound	CC50 [nM]
CCN(CC)CC.Nc1nc(-c2ccccc2)nc2c1ncn2[C@@H]1O[C@H](CNS(=O)(=O)NC(=O)c2ccccc2O)[C@@H](O)[C@H]1F	> 200000

Tested on: not listed separately
Assay: AUC (0 to infinity) in Sprague-Dawley rat at 2.5 mg/kg, iv by LC-MS/MS method
Assay type: ADME, organism-based
Parameters: dose 2.5 mg/kg, route intravenous, time infinity
Details: in vivo
Method in brief: (§1)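 Female Sprague-Dawley rats (250–274 g) with dual jugular/femoral vein catheters, 3 per compound, given a single 2.5 mg/kg bolus into the jugular catheter over 5 s, 3 days after oral dosing. Vehicle was 0.05% sodium carboxymethylcellulose or 25% hydroxypropyl-β-cyclodextrin in water. Femoral blood sampled at 0–480 min into K2EDTA. Plasma analysed by LC–MS/MS with an internal standard. Non-compartmental analysis.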

Compound	AUC(0-inf) [ng·h/mL]
CCN(CC)CC.O=C(NS(=O)(=O)NC[C@H]1O[C@@H](n2cnc3c(NC4CC4)ncnc32)[C@H](O)[C@@H]1O)c1ccccc1O	3480
CCN(CC)CC.O=C(NS(=O)(=O)NC[C@H]1O[C@@H](n2cnc3c(NC4CC4)nc(-c4ccccc4)nc32)[C@H](O)[C@@H]1O)c1ccccc1O	3070
CCN(CC)CC.Nc1nc(-c2ccccc2)nc2c1ncn2[C@@H]1O[C@H](CNS(=O)(=O)NC(=O)c2ccccc2O)[C@@H](O)[C@H]1F	33000

Tested on: not listed separately
Assay: Clearance in Sprague-Dawley rat at 2.5 mg/kg, iv by LC-MS/MS method
Assay type: ADME, organism-based
Details: in vivo
Method in brief: as §1

Compound	clearance [mL/min/kg]
CCN(CC)CC.O=C(NS(=O)(=O)NC[C@H]1O[C@@H](n2cnc3c(NC4CC4)ncnc32)[C@H](O)[C@@H]1O)c1ccccc1O	9.6
CCN(CC)CC.O=C(NS(=O)(=O)NC[C@H]1O[C@@H](n2cnc3c(NC4CC4)nc(-c4ccccc4)nc32)[C@H](O)[C@@H]1O)c1ccccc1O	13.6
CCN(CC)CC.Nc1nc(-c2ccccc2)nc2c1ncn2[C@@H]1O[C@H](CNS(=O)(=O)NC(=O)c2ccccc2O)[C@@H](O)[C@H]1F	1.3

Tested on: not listed separately
Assay: Terminal half life in Sprague-Dawley rat at 2.5 mg/kg, iv by LC-MS/MS method
Assay type: ADME, organism-based
Details: in vivo, read-out: beta t1/2

Compound	half-life [min]
CCN(CC)CC.O=C(NS(=O)(=O)NC[C@H]1O[C@@H](n2cnc3c(NC4CC4)ncnc32)[C@H](O)[C@@H]1O)c1ccccc1O	15.1
CCN(CC)CC.O=C(NS(=O)(=O)NC[C@H]1O[C@@H](n2cnc3c(NC4CC4)nc(-c4ccccc4)nc32)[C@H](O)[C@@H]1O)c1ccccc1O	15.5
CCN(CC)CC.Nc1nc(-c2ccccc2)nc2c1ncn2[C@@H]1O[C@H](CNS(=O)(=O)NC(=O)c2ccccc2O)[C@@H](O)[C@H]1F	121

Tested on: not listed separately
Assay: Cmax in Sprague-Dawley rat at 25 mg/kg, po by LC-MS/MS method
Assay type: ADME, organism-based
Parameters: dose 25 mg/kg, route oral
Details: Sprague-Dawley, in vivo
Method in brief: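 Female Sprague-Dawley rats (250–274 g), catheterised, 3 per compound, dosed by oral gavage at 25 mg/kg from a 10 mg/mL solution. Femoral-vein blood taken at 0, 15, 30, 45, 60, 120, 240 and 480 min into K2EDTA. Plasma protein-precipitated with an internal standard and quantified by LC–MS/MS against standards in rat plasma. Parameters by non-compartmental analysis.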

Compound	Cmax [ng/mL]
CCN(CC)CC.O=C(NS(=O)(=O)NC[C@H]1O[C@@H](n2cnc3c(NC4CC4)ncnc32)[C@H](O)[C@@H]1O)c1ccccc1O	140
CCN(CC)CC.O=C(NS(=O)(=O)NC[C@H]1O[C@@H](n2cnc3c(NC4CC4)nc(-c4ccccc4)nc32)[C@H](O)[C@@H]1O)c1ccccc1O	100
CCN(CC)CC.Nc1nc(-c2ccccc2)nc2c1ncn2[C@@H]1O[C@H](CNS(=O)(=O)NC(=O)c2ccccc2O)[C@@H](O)[C@H]1F	500

Tested on: not listed separately
Assay: AUC (0 to infinity) in Sprague-Dawley rat at 25 mg/kg, po by LC-MS/MS method
Assay type: ADME, organism-based
Parameters: dose 25 mg/kg, time infinity, route oral
Details: Sprague-Dawley, in vivo

Compound	AUC(0-inf) [ng·h/mL]
CCN(CC)CC.O=C(NS(=O)(=O)NC[C@H]1O[C@@H](n2cnc3c(NC4CC4)ncnc32)[C@H](O)[C@@H]1O)c1ccccc1O	302
CCN(CC)CC.O=C(NS(=O)(=O)NC[C@H]1O[C@@H](n2cnc3c(NC4CC4)nc(-c4ccccc4)nc32)[C@H](O)[C@@H]1O)c1ccccc1O	66.7
CCN(CC)CC.Nc1nc(-c2ccccc2)nc2c1ncn2[C@@H]1O[C@H](CNS(=O)(=O)NC(=O)c2ccccc2O)[C@@H](O)[C@H]1F	2330

Tested on: Rattus norvegicus
Assay: Oral bioavailability in Sprague-Dawley rat at 25 mg/kg by LC-MS/MS method
Assay type: ADME, organism-based
Details: in vivo
Method in brief: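 Crossover in the same 3 female Sprague-Dawley rats: 25 mg/kg by oral gavage, then after a 3-day washout 2.5 mg/kg iv bolus. Serial femoral plasma quantified by LC–MS/MS. AUCs by non-compartmental analysis. Absolute bioavailability calculated individually for each rat from its oral and iv data.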

Compound	F [%]
CCN(CC)CC.O=C(NS(=O)(=O)NC[C@H]1O[C@@H](n2cnc3c(NC4CC4)ncnc32)[C@H](O)[C@@H]1O)c1ccccc1O	1
CCN(CC)CC.O=C(NS(=O)(=O)NC[C@H]1O[C@@H](n2cnc3c(NC4CC4)nc(-c4ccccc4)nc32)[C@H](O)[C@@H]1O)c1ccccc1O	0.3
CCN(CC)CC.Nc1nc(-c2ccccc2)nc2c1ncn2[C@@H]1O[C@H](CNS(=O)(=O)NC(=O)c2ccccc2O)[C@@H](O)[C@H]1F	0.8

Tested on: Caco-2
Assay: Apparent permeability from apical to basolateral side in human Caco2 cells after 30 to 120 mins by HPLC method
Assay type: ADME, cell-based
Details: not given
Method in brief: (§2)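 Caco-2 cells (passage 50–70) grown 21 days on Transwell inserts, used only where TEER >300. Apical buffer pH 6.0, basolateral pH 7.4, 60 min preincubation. Compound dosed from a 20 mM DMSO stock with lucifer yellow on the donor side. Samples analysed by HPLC. Papp = (dQ/dt)/(A·C0) from cumulative sampling. Efflux ratio from B–A and A–B values.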

Compound	Papp [×10⁻⁶ cm/s]
CCN(CC)CC.O=C(NS(=O)(=O)NC[C@H]1O[C@@H](n2cnc3c(NC4CC4)nc(-c4ccccc4)nc32)[C@H](O)[C@@H]1O)c1ccccc1O	0.52

Tested on: Caco-2
Assay: Apparent permeability from basolateral to apical side in human Caco2 cells after 30 to 120 mins by HPLC method
Assay type: ADME, cell-based
Details: not given
Method in brief: as §2

Compound	Papp [×10⁻⁶ cm/s]
CCN(CC)CC.O=C(NS(=O)(=O)NC[C@H]1O[C@@H](n2cnc3c(NC4CC4)nc(-c4ccccc4)nc32)[C@H](O)[C@@H]1O)c1ccccc1O	1.8

Tested on: Caco-2
Assay: Efflux ratio in human Caco2 cells after 30 to 120 mins by HPLC method
Assay type: ADME, cell-based
Details: not given
Method in brief: as §2

Compound	Ratio
CCN(CC)CC.O=C(NS(=O)(=O)NC[C@H]1O[C@@H](n2cnc3c(NC4CC4)nc(-c4ccccc4)nc32)[C@H](O)[C@@H]1O)c1ccccc1O	3.45
